# Measurements as given in ChEMBL document CHEMBL1143652, “Joys of molecules. 2. Endeavors in chemical biology and medicinal chemistry” (J Med Chem, 2005).
# Values joined by “and” are separate entries in the source; they are usually repeats but may differ in a detail not shown here. Identical values can stand only once.
# Assays:
# 1A9/ptx-10 [1] = experiment: (§1) Inhibitory concentration against beta-tubulin mutant 1A9PTX10 cell growth; format: functional, cell-based; conditions: Homo sapiens
# 1A9 [2] = experiment: Inhibitory concentration against ovarian carcinoma 1A9 cell growth; format: functional, cell-based; conditions: Homo sapiens
# 1A9/ptx-22 [3] = experiment: (§2) Inhibitory concentration against beta-tubulin mutant 1A9PTX22 cell line; format: functional, cell-based; conditions: Homo sapiens
# 1A9/ptx-10 [4] = experiment: as §1; format: functional, cell-based; conditions: Homo sapiens; remark: listed apart in the source
# 1A9/ptx-22 [5] = experiment: as §2; format: functional, cell-based; conditions: Homo sapiens; remark: listed apart in the source
# Bacteria = experiment: Minimum inhibitory concentration against bacterial strains; format: functional
# [6] = target: Tubulin beta-4B chain (Homo sapiens) (UniProt P68371); experiment: Percent […] of tubulin by the compound; format: functional
# Method in brief: (§3)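 Tubulin polymerization was read as percent polymerization, with test drug at 100 µM and a 90 min incubation.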
# OVCAR-3 = experiment: Cytotoxicity by measuring inhibitory concentration against ovcar-3 tumor cell line; format: functional, cell-based, Homo sapiens
# Somatostatin receptor = experiment: Binding affinity for SRIF (somatostatin) receptor; format: protein assay
# Nucleic Acid = experiment: Binding affinity towards DNA extracted from MOLT-4 cells; format: cell-free; conditions: Homo sapiens
# [7] = target: Tubulin beta-4B chain (Homo sapiens) (UniProt P68371); experiment: (§4) Tubulin polymerization at a concentration of 100 uM incubated for 90 minutes; format: functional; method in brief: as §3
# [8] = target: Tubulin beta-4B chain (Homo sapiens) (UniProt P68371); experiment: as §4; method in brief: as §3
# 1A9 [9] = experiment: Cytotoxicity against 1A9 human ovarian carcinoma cells; format: functional, cell-based
# Sequence of Tubulin beta-4B chain (Homo sapiens) (P68371 whole entry): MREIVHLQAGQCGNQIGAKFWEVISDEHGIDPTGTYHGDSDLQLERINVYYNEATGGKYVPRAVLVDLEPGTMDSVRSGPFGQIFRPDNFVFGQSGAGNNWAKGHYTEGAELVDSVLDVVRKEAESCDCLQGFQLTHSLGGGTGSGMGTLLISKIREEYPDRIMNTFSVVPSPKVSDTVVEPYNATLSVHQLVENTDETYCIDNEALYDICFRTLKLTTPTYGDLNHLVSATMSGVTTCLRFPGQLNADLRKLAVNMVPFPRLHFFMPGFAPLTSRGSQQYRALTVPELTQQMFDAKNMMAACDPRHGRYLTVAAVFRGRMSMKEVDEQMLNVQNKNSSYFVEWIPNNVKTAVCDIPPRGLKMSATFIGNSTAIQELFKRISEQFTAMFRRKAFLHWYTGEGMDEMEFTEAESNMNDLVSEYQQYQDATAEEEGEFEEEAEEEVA
Structure (SMILES),IC50 (1A9/ptx-10 [1]) [µM],IC50 (1A9 [2]) [µM],IC50 (1A9/ptx-22 [3]) [µM],IC50 (1A9/ptx-10 [4]) [µM],IC50 (1A9/ptx-22 [5]) [µM],other results
C/C(=C\c1csc(C)n1)[C@@H]1C[C@@H]2C[C@@]2(C)CCC[C@H](C)[C@H](O)[C@@H](C)C(=O)C(C)(C)CCC(=O)O1,0.052,0.015,0.005,0.052,0.005,–
Cc1cccc(C)c1SSCCNC(=O)/C(Cc1cc(F)cc(F)c1)=N/O,–,–,–,–,–,MIC (Bacteria): 0.28 ug m/L
C/C(=C\c1cccc(C)n1)[C@@H]1C[C@@H]2O[C@]2(C)CCC[C@H](C)[C@H](O)[C@@H](C)C(=O)C(C)(C)[C@@H](O)CC(=O)O1,0.072,0.009,0.018,0.072,0.018,TP [6]: 45%
CC(=O)OC1C(=O)[C@@]2(C)[C@H]([C@H](OC(=O)c3ccc4ccccc4c3)[C@]3(O)C[C@H](OC(=O)[C@H](O)[C@@H](NC(=O)c4ccccc4)c4ccccc4)C(C)=C1C3(C)C)[C@]1(OC(C)=O)CO[C@@H]1C[C@@H]2O (some centres undefined),–,–,–,–,–,IC50 (OVCAR-3; ovcar-3): > 11000 µM
NCCCCCCOC[C@@H]1O[C@@H](OCCc2cc3ccccc3[nH]2)[C@@H](OCc2ccccc2)[C@@H](OCc2ccccc2)[C@@H]1OCc1ccccc1,–,–,–,–,–,IC50 (Somatostatin receptor): 11 µM
C/C(=C\c1ccc(C)cn1)[C@@H]1C[C@@H]2C[C@@]2(C)CCC[C@H](C)[C@H](O)[C@@H](C)C(=O)C(C)(C)CCC(=O)O1,0.0109,0.00174,0.0056,0.0109,0.0056,–
CC(=O)OC1C(=O)[C@@]2(C)[C@H]([C@H](OC(=O)c3ccco3)[C@]3(O)C[C@H](OC(=O)[C@H](O)[C@@H](NC(=O)c4ccccc4)c4ccccc4)C(C)=C1C3(C)C)[C@]1(OC(C)=O)CO[C@@H]1C[C@@H]2O (some centres undefined),–,–,–,–,–,"IC50 (OVCAR-3; Homo sapiens, OVCAR-3): 0.0451 µM; IC50 (OVCAR-3; ovcar-3): 0.045 µM"
CCNC1COC(OC2C(O[C@H]3C#C/C=C\C#C[C@@](C)(O)C(=C/CSSSC)/C3=C(\NC(=O)OC)C(C)=O)OC(C)C(NOC3CC(O)C(SC(=O)c4c(C)c(I)c(OC5OC(C)C(O)C(OC)C5O)c(OC)c4OC)C(C)O3)C2O)CC1OC (some centres undefined),–,–,–,–,–,K obs (Nucleic Acid): 0.135 µM
CO[C@]12C=C[C@](C)(O1)[C@@H](OC(=O)/C=C/c1csc(C)n1)C[C@H]1C(C)=CC[C@H](C(C)C)[C@H]1/C=C\2COC1OCC(O)C(O)C1OC(C)=O (some centres undefined),–,–,–,–,–,TP [7]: 56%; TP [8]: 56%
OCCCCCNCC1OC(OCCc2cc3ccccc3[nH]2)C(OCc2ccccc2)CC1OCc1ccccc1 (centres undefined),–,–,–,–,–,IC50 (Somatostatin receptor): 10 µM
CCNC1COC(OC2C(OC)OC(C)C(NOC3CC(O)C(SC(=O)c4c(C)c(Cl)c(OC5OC(C)C(O)C(OC)C5O)c(OC)c4OC)C(C)O3)C2O)CC1OC (centres undefined),–,–,–,–,–,K obs (Nucleic Acid): 32 µM
CSc1nc(/C=C(\C)[C@@H]2C/C=C\CCC[C@H](C)[C@H](O)[C@@H](C)C(=O)C(C)(C)[C@@H](O)CC(=O)O2)cs1,0.022,0.009,0.028,0.022,0.028,TP [6]: 92%
C/C(=C\c1ncccc1C)[C@@H]1C[C@@H]2O[C@]2(C)CCC[C@H](C)[C@H](O)[C@@H](C)C(=O)C(C)(C)[C@@H](O)CC(=O)O1,> 0.3,> 0.3,> 0.3,> 0.3,> 0.3,TP [6]: 0%
OCCCCCCNCC1OC(OCCc2cc3ccccc3[nH]2)C(OCc2ccccc2)CC1OCc1ccccc1 (centres undefined),–,–,–,–,–,IC50 (Somatostatin receptor): 34 µM
CSc1nc(/C=C(\C)[C@@H]2C[C@@H]3C[C@H]3CCC[C@H](C)[C@H](O)[C@@H](C)C(=O)C(C)(C)CCC(=O)O2)cs1,0.0032,0.0012,0.0008,0.0032,0.0008,–
C/C(=C\c1csc(C)n1)[C@@H]1C[C@@H]2O[C@@H]2CCC[C@H](C)[C@H](O)[C@@H](C)C(=O)C(C)(C)[C@@H](O)CC(=O)O1 [EPOTHILONE A],0.02,0.0022,0.0059,0.02,0.0059,TP [6]: 76%
C/C(=C\c1ccc(C)cn1)[C@@H]1C[C@@H]2C[C@@H]2CCC[C@H](C)[C@H](O)[C@@H](C)C(=O)C(C)(C)[C@@H](O)CC(=O)O1,0.0192,0.0025,0.00422,0.0192,0.00422,–
CCNC1COC(OC2C(OC)OC(C)C(NOC3CC(O)C(SC(=O)c4c(C)c(Br)c(OC5OC(C)C(O)C(OC)C5O)c(OC)c4OC)C(C)O3)C2O)CC1OC (centres undefined),–,–,–,–,–,K obs (Nucleic Acid): 10 µM
NCCCCCOC[C@@H]1O[C@@H](OCCc2cc3ccccc3[nH]2)[C@@H](OCc2ccccc2)[C@@H](OCc2ccccc2)[C@@H]1OCc1ccccc1,–,–,–,–,–,IC50 (Somatostatin receptor): 15 µM
O=C(NCCSSCCNC(=O)/C(Cc1ccc(O)c(Br)c1)=N/O)/C(Cc1ccc(O)c(Br)c1)=N/O [PSAMMAPLIN A],–,–,–,–,–,MIC (Bacteria): 4.85 ug m/L
O=C(/C=C/c1cccs1)N/C=C/C[C@H]1C[C@H]2C[C@H](O)C[C@H](Cc3cccc(O)c3C(=O)O1)O2,–,–,–,–,–,IC50 (1A9 [9]): 0.0413 µM
C/C(=C\c1ccc(C)cn1)[C@@H]1C[C@@H]2C[C@H]2CCC[C@H](C)[C@H](O)[C@@H](C)C(=O)C(C)(C)CCC(=O)O1,0.0059,0.0006,0.0014,0.0059,0.0014,–
CCNC1COC(OC2C(OC)OC(C)C(NOC3CC(O)C(SC(=O)c4c(C)c(C)c(OC5OC(C)C(O)C(OC)C5O)c(OC)c4OC)C(C)O3)C2O)CC1OC (centres undefined),–,–,–,–,–,K obs (Nucleic Acid): 38 µM

Structure (SMILES),IC50 (1A9/ptx-10 [1]) [µM],IC50 (1A9 [2]) [µM],IC50 (1A9/ptx-22 [3]) [µM],IC50 (1A9/ptx-10 [4]) [µM],IC50 (1A9/ptx-22 [5]) [µM],other results
CC(=O)O[C@@H]1C2=C(C)[C@@H](OC(=O)[C@H](O)[C@@H](NC(=O)c3ccccc3)c3ccccc3)C[C@@](O)([C@@H](OC(=O)c3ccccc3)c3ccccc3[C@H]1OC(C)=O)C2(C)C,–,–,–,–,–,IC50 (OVCAR-3; ovcar-3): 0.028 µM and 0.28 µM
CC(=O)OC1C(=O)[C@@]2(C)[C@H]([C@H](OC(=O)c3ccc(N(C)C)cc3)[C@]3(O)C[C@H](OC(=O)[C@H](O)[C@@H](NC(=O)c4ccccc4)c4ccccc4)C(C)=C1C3(C)C)[C@]1(OC(C)=O)CO[C@@H]1C[C@@H]2O (some centres undefined),–,–,–,–,–,"IC50 (OVCAR-3; Homo sapiens, OVCAR-3): 2.21 µM; IC50 (OVCAR-3; ovcar-3): 2.2 µM"
C/C(=C\c1csc(C)n1)[C@@H]1C[C@@H]2O[C@]2(C)CCC[C@H](C)[C@H](O)[C@@H](C)C(=O)C(C)(C)[C@@H](O)CC(=O)O1 [PATUPILONE],0.001,0.00013,0.00031,0.001,0.00031,TP [6]: 98%
C/C(=C\c1ccc(C)cn1)[C@@H]1C[C@@H]2O[C@]2(C)CCC[C@H](C)[C@H](O)[C@@H](C)C(=O)C(C)(C)[C@@H](O)CC(=O)O1,0.0006,0.00015,0.00015,0.0006,0.00015,TP [6]: 92%
NCCCCCOCC1CC(OCc2ccccc2)C(OCc2ccccc2)C(OCCc2cc3ccccc3[nH]2)O1 (centres undefined),–,–,–,–,–,IC50 (Somatostatin receptor): 47 µM
OCCCCCNCC1OC(OCCc2cc3ccccc3[nH]2)C(OCc2ccccc2)C(OCc2ccccc2)C1OCc1ccccc1 (centres undefined),–,–,–,–,–,IC50 (Somatostatin receptor): 14 µM
OCCCCCCNCC1OC(OCCc2cc3ccccc3[nH]2)C(OCc2ccccc2)C(OCc2ccccc2)C1OCc1ccccc1 (centres undefined),–,–,–,–,–,IC50 (Somatostatin receptor): 5.1 µM
C/C(=C\c1csc(C)n1)[C@@H]1C[C@@H]2O[C@]2(CF)CCC[C@H](C)[C@H](O)[C@@H](C)C(=O)C(C)(C)[C@@H](O)CC(=O)O1,0.0004,0.0002,0.0002,0.0004,0.0002,TP [6]: 93%
C/C(=C\c1ccccn1)[C@@H]1C[C@@H]2O[C@]2(C)CCC[C@H](C)[C@H](O)[C@@H](C)C(=O)C(C)(C)[C@@H](O)CC(=O)O1,0.001,0.0001,0.00015,0.001,0.00015,TP [6]: 79.5%
CC/C=C\C=C/C(=O)N/C=C/C[C@H]1C[C@H]2C[C@H](OC(C)=O)C[C@H](Cc3cccc(O)c3C(=O)O1)O2,–,–,–,–,–,IC50 (1A9 [9]): 0.0032 µM
C/C(=C\c1csc(C)n1)[C@@H]1C[C@@H]2C[C@H]2CCC[C@H](C)[C@H](O)[C@@H](C)C(=O)C(C)(C)CCC(=O)O1,0.0172,0.0101,0.0047,0.0172,0.0047,–
C/C(=C\c1csc(C)n1)[C@@H]1C[C@@H]2C[C@@H]2CCC[C@H](C)[C@H](O)[C@@H](C)C(=O)C(C)(C)[C@@H](O)CC(=O)O1,0.009,0.00025,0.002,0.009,0.002,–
CCNC1COC(OC2C(OC)OC(C)C(NOC3CC(O)C(SC(=O)c4c(C)c(I)c(OC5OC(C)C(O)C(OC)C5O)c(OC)c4OC)C(C)O3)C2O)CC1OC (centres undefined),–,–,–,–,–,K obs (Nucleic Acid): 4.1 µM
CCNC1COC(OC2C(OC)OC(C)C(NOC3CC(O)C(SC(=O)c4c(C)cc(OC5OC(C)C(O)C(OC)C5O)c(OC)c4OC)C(C)O3)C2O)CC1OC (centres undefined),–,–,–,–,–,K obs (Nucleic Acid): 180 µM
NCCCCCCOCC1OC(OCCc2cc3ccccc3[nH]2)C(OCc2ccccc2)CC1OCc1ccccc1 (centres undefined),–,–,–,–,–,IC50 (Somatostatin receptor): 6.6 µM
CSc1nc(/C=C(\C)[C@@H]2C[C@@H]3C[C@@]3(C)CCC[C@H](C)[C@H](O)[C@@H](C)C(=O)C(C)(C)CCC(=O)O2)cs1,0.0057,0.0035,0.0115,0.0057,0.0115,–
CSc1nc(/C=C(\C)[C@@H]2C[C@@H]3O[C@]3(C)CCC[C@H](C)[C@H](O)[C@@H](C)C(=O)C(C)(C)[C@@H](O)CC(=O)O2)cs1,0.00026,0.00017,0.00025,0.00026,0.00025,–
NCCCCCOCC1OC(OCCc2cc3ccccc3[nH]2)CC(OCc2ccccc2)C1OCc1ccccc1 (centres undefined),–,–,–,–,–,IC50 (Somatostatin receptor): 35 µM
C/C(=C\c1cc(C)ccn1)[C@@H]1C[C@@H]2O[C@]2(C)CCC[C@H](C)[C@H](O)[C@@H](C)C(=O)C(C)(C)[C@@H](O)CC(=O)O1,0.00036,0.0001,0.0001,0.00036,0.0001,TP [6]: 90.3%
CCNC1COC(OC2C(OC)OC(C)C(NOC3CC(O)C(SC(=O)c4c(C)c(F)c(OC5OC(C)C(O)C(OC)C5O)c(OC)c4OC)C(C)O3)C2O)CC1OC (centres undefined),–,–,–,–,–,K obs (Nucleic Acid): 44 µM
Cc1cccc(C)c1SSCCNC(=O)/C(Cc1cccc(Br)c1)=N/O,–,–,–,–,–,MIC (Bacteria): 0.11 ug m/L
NCCCCCOCC1OC(OCCc2cc3ccccc3[nH]2)C(OCc2ccccc2)CC1OCc1ccccc1 (centres undefined),–,–,–,–,–,IC50 (Somatostatin receptor): 8.4 µM
